In ChEMBL document CHEMBL3045119, “Synthesis and fungicidal activity of novel aminophenazine-1-carboxylate derivatives” (J Agric Food Chem, 2010) one finds inhibition data, which are given here for 34 compounds.

What all share (format): functional
Experiment [1] relates to Botryosphaeria berengeriana. Nature of the experiment: Fungicidal activity against Botryosphaeria berengeriana assessed as inhibition of mycelium growth at 50 ug/mL by mycelium growth rate method. An outline of the steps:
(§1)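 Mycelium growth rate method: colony diameters measured once mycelia had grown completely, and the relative inhibition rate (%) calculated from the diameters by formula. Phenazine-1-carboxylic acid ran as control. Values are the average of three replicate results.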

The test system of the next experiment is Fusarium graminearum. Put plainly: Fungicidal activity against Fusarium graminearum assessed as inhibition of mycelium growth at 50 ug/mL by mycelium growth rate method. An outline of the steps: as §1
The test system of another experiment is Fusarium oxysporum. Nature of the experiment: Fungicidal activity against Fusarium oxysporum assessed as inhibition of mycelium growth at 50 ug/mL by mycelium growth rate method. The essentials:
as §1

The subject of another experiment is Mycosphaerella arachidis. Put plainly: Fungicidal activity against Mycosphaerella arachidis assessed as inhibition of mycelium growth at 50 ug/mL by mycelium growth rate method. The essentials:
as §1

Another experiment concerns Alternaria solani. Put plainly: Fungicidal activity against Alternaria solani assessed as inhibition of mycelium growth at 50 ug/mL by mycelium growth rate method. The essentials: as §1

As for `Nc1ccc2nc3c(C(=O)O)cccc3nc2c1`, the inhibition at 50 µg/mL came to 4.9% in experiment [1]; 1.6% in the experiment on Fusarium graminearum; 2.7% in the experiment with Fusarium oxysporum; 11.1% in the experiment on Mycosphaerella arachidis; 5.1% in the experiment on Alternaria solani.
For `CCCCOC(=O)c1cccc2nc3c([N+](=O)[O-])c(N)ccc3nc12` the same measures were 16.1%, 25%, 17.9%, 12.5% and 17.2%.
For `CCCCOC(=O)c1cccc2nc3c(C(=O)CCCCl)cccc3nc12`, in that order: 0%, 0%, 10.7%, 8.3% and 6.1%.
For `COC(=O)c1cccc2nc3c(C(=O)CCCCl)cccc3nc12`, in that order: 41.1%, 25%, 0%, 0% and 13.8%.
Take `COC(=O)c1cccc2nc3c(S(=O)(=O)c4ccccc4[N+](=O)[O-])cccc3nc12`: the inhibition at 50 µg/mL in experiment [1] was 28.6%; in the experiment on Fusarium graminearum it was 43.2%; with Fusarium oxysporum, 0%; in the experiment on Mycosphaerella arachidis, 0%; with Alternaria solani, 3.4%.
Take `CCCOC(=O)c1cccc2nc3ccc(N)cc3nc12`: the inhibition at 50 µg/mL in experiment [1] was determined as 48.6%; in the experiment on Fusarium graminearum, 27.3%; with Fusarium oxysporum, 33.3%; in the experiment with Mycosphaerella arachidis, 20%; in the experiment on Alternaria solani, 20.2%.
For `COC(=O)c1cccc2nc3cc(C(C)=O)ccc3nc12`, the inhibition at 50 µg/mL in experiment [1] was 3.9%; in the experiment with Fusarium graminearum it was 12.7%; in the experiment on Fusarium oxysporum, 0%; with Mycosphaerella arachidis it was 0%; in the experiment on Alternaria solani, 3.3%.
Turning to `COC(=O)c1cccc2nc3cc(S(=O)(=O)c4ccc(C)cc4)ccc3nc12`, the inhibition at 50 µg/mL was found to be 8% in experiment [1]; 17.5% in the experiment on Fusarium graminearum; 13.5% in the experiment on Fusarium oxysporum; 22.2% with Mycosphaerella arachidis; 33.3% in the experiment on Alternaria solani.
As to `Nc1ccc2nc3cccc(C(=O)O)c3nc2c1`, the inhibition at 50 µg/mL is 9.6% in experiment [1]; 33.9% with Fusarium graminearum; 6.9% in the experiment with Fusarium oxysporum; 11.5% in the experiment with Mycosphaerella arachidis; 5.9% in the experiment with Alternaria solani.
For `CCCOC(=O)c1cccc2nc3cc(N)ccc3nc12` the same measures were 19.6%, 25.5%, 10%, 26.1% and 16.7%.
For `CCCCOC(=O)c1cccc2nc3c(NC(=O)CCCCl)c([N+](=O)[O-])ccc3nc12` the same measures were 37.1%, 51.5%, 16%, 11.1% and 17.4%.
Consider `COC(=O)c1cccc2nc3cc(C(=O)CCCCl)ccc3nc12`, for which the inhibition at 50 µg/mL in experiment [1] stood at 0%; with Fusarium graminearum, 36.8%; with Fusarium oxysporum, 0%; with Mycosphaerella arachidis, 7.7%; in the experiment on Alternaria solani, 37.7%.
For the compound `COC(=O)c1cccc2nc3c(N)c([N+](=O)[O-])cc([N+](=O)[O-])c3nc12`, the inhibition at 50 µg/mL in experiment [1] was 50%; in the experiment on Fusarium graminearum, 57.6%; with Fusarium oxysporum, 32%; in the experiment on Mycosphaerella arachidis, 22.2%; with Alternaria solani, 21.7%.
For `CCCCOC(=O)c1cccc2nc3ccc(N)cc3nc12`, in that order: 34.3%, 23.6%, 26.7%, 24% and 23.3%.
For `COC(=O)c1cccc2nc3ccc(N)cc3nc12` the same measures were 37.1%, 18.2%, 23.3%, 4% and 10%.
For `COC(=O)c1cccc2nc3cc(N)ccc3nc12`, the inhibition at 50 µg/mL was found to be 25% in experiment [1]; 15.1% with Fusarium graminearum; 10.8% with Fusarium oxysporum; 0% in the experiment with Mycosphaerella arachidis; 33.3% in the experiment on Alternaria solani.
Take `CCOC(=O)c1cccc2nc3cc(N)ccc3nc12`: the inhibition at 50 µg/mL in experiment [1] was 44.2%; with Fusarium graminearum, 11.3%; in the experiment with Fusarium oxysporum, 31%; in the experiment with Mycosphaerella arachidis, 7.7%; with Alternaria solani, 29.4%.
Regarding `CCCCOC(=O)c1cccc2nc3cc(N)c(OCCCC)cc3nc12`, the inhibition at 50 µg/mL in experiment [1] amounted to 25.5%; with Fusarium graminearum, 23.6%; in the experiment with Fusarium oxysporum, 0%; in the experiment with Mycosphaerella arachidis, 13%; in the experiment with Alternaria solani, 13.3%.
For `CCCOC(=O)c1cccc2nc3cc(N)c(OCCC)cc3nc12` the same measures were 26.5%, 20%, 0%, 21.7% and 20%.
For `COC(=O)c1cccc2nc3cc(C(=O)CCc4ccccc4)ccc3nc12` the same measures were 0%, 2.4%, 11.1%, 2.6% and 19.1%.
For `Nc1cccc2nc3c(C(=O)O)cccc3nc12` the same measures were 19.2%, 12.9%, 13.8%, 7.7% and 0%.
With `COC(=O)c1cccc2nc3cc(S(=O)(=O)c4ccc([N+](=O)[O-])cc4)ccc3nc12`, the inhibition at 50 µg/mL was 18.2% in experiment [1]; 0% in the experiment with Fusarium graminearum; 15.8% in the experiment with Fusarium oxysporum; 8% in the experiment with Mycosphaerella arachidis; 6.5% with Alternaria solani.
For `CCOC(=O)c1cccc2nc3cc(N)c(OCC)cc3nc12` the same measures were 26.9%, 14.5%, 6.9%, 11.5% and 17.6%.
For `CCCOC(=O)c1cccc2nc3c(N)cccc3nc12`, in that order: 57.1%, 43.6%, 36.7%, 30% and 46.7%.
With `CCCCOC(=O)c1cccc2nc3cc(OCCCC)c(N)cc3nc12`, the inhibition at 50 µg/mL stood at 34.3% in experiment [1]; 42.4% with Fusarium graminearum; 20% with Fusarium oxysporum; 16.7% with Mycosphaerella arachidis; 17.4% in the experiment with Alternaria solani.
In the case of `COC(=O)c1cccc2nc3c(C(=O)CCc4ccccc4)cccc3nc12`, the inhibition at 50 µg/mL in experiment [1] was determined as 31.4%; in the experiment on Fusarium graminearum, 30.3%; with Fusarium oxysporum it was 28%; in the experiment with Mycosphaerella arachidis, 0%; in the experiment with Alternaria solani, 4.3%.
For `COC(=O)c1cccc2nc3c(S(=O)(=O)c4ccc([N+](=O)[O-])cc4)cccc3nc12` the same measures were 17.9%, 31.8%, 17.9%, 25% and 13.8%.
For `CCCCOC(=O)c1cccc2nc3c(N)cccc3nc12`, in that order: 15.6%, 2.7%, 21.4%, 8.3% and 24.2%.
For `COC(=O)c1cccc2nc3c(NC(=O)CCCCl)c([N+](=O)[O-])ccc3nc12`, in that order: 34.4%, 40.4%, 16.3%, 35% and 20.5%.
`CCCCOC(=O)c1cccc2nc3c(N)c([N+](=O)[O-])cc([N+](=O)[O-])c3nc12`: the inhibition at 50 µg/mL was 42.9% in experiment [1]; 53% in the experiment with Fusarium graminearum; 24% in the experiment with Fusarium oxysporum; 5.6% with Mycosphaerella arachidis; 17.4% with Alternaria solani.
For `COC(=O)c1cccc2nc3cc(C(=O)C(Cl)(Cl)Cl)ccc3nc12` the same measures were 21.8%, 4.8%, 5.3%, 12% and 0%.
Regarding `COC(=O)c1cccc2nc3cc(C(=O)COC(C)=O)ccc3nc12`, the inhibition at 50 µg/mL in experiment [1] came to 1.8%; in the experiment on Fusarium graminearum it was 4.8%; in the experiment on Fusarium oxysporum, 5.3%; in the experiment with Mycosphaerella arachidis it was 4%; with Alternaria solani it was 6.5%.
For `CCCCOC(=O)c1cccc2nc3cc(N)ccc3nc12` the same measures were 29.6%, 7.3%, 13.3%, 17.4% and 43.3%.
For `COC(=O)c1cccc2nc3cc(C(=O)c4ccc(Cl)cc4Cl)ccc3nc12`, in that order: 0%, 0%, 7.1%, 0% and 3%.
